Compounds with a hit are over-represented: about 4% of the library has one in this group of screens.
MPTP inh – inhibitors of mitochondrial permeability transition pore. isolated mouse mitochondria, Ca2+ swelling absorbance, 30 min. inhibition, % at 10 µM. 1.4% of 360,000 active. AID 602449;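 active = inhibition of 50% or more, scaled per plate between neutral and stimulator controls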;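 also: 0% = DMSO wells given calcium and 100% = 1 mM EGTA wells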
GPR7 antag – human neuropeptides B/W receptor 1 antagonism; P48145; 1.1% of 290,000 active; GPR7-expressing cells, fluorescence antagonist assay; inhibition, % at 4.4 µM; in the data active = inhibition above about 16%, passing the limit was not always enough;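 also: cells stimulated with the agonist NPW; 0% = agonist with vehicle and 100% = vehicle without agonist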
DAGLB inh – diacylglycerol lipase beta (human) inhibition. Q8NCG7. HEK293T DAGLB membrane lysate, EnzChek fluorogenic substrate. inhibition, % at 5.17 µM. 0.059% of 340,000 active; in the data active = inhibition above about 34%;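 also: 0% = enzyme with vehicle and 100% = wells lacking enzyme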
TAAR1 agonist – human TAAR1 agonism | Q96RJ0 | CHO RD-HGA16 TAAR1, Fluo-8 calcium fluorescence; vehicle wells 0%, saturating PEA agonist 100% | activation, % at 3 µM | 0.99% of 360,000 active;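 active = activation above the mean activation of all test compounds in the run plus 3 SD, cut at about 38% in these data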
Target sequence (Q96RJ0 whole entry, looked up): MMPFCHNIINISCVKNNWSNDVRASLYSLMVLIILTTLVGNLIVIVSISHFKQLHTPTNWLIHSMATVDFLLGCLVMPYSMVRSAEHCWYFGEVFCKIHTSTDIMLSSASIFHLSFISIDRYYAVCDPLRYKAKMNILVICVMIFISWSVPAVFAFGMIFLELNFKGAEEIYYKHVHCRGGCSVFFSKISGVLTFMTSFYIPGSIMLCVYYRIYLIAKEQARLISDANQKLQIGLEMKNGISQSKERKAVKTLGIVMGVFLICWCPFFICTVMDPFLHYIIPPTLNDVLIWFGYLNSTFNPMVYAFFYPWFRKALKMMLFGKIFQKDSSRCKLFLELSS
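System: CHO RD-HGA16 cells carrying human TAAR1 plus Gα16; Incubation: 17-24 h seeding, 75 min 37 °C dye, 30 min RT; Measured by: Fluo-8 fluorescence, 5 s baseline then 140 s kinetic read; Control set: DMSO and PEA EC100; Replication: single well for each compound.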
TAAR1 antag – antagonists of human TAAR1 | CHO RD-HGA16 TAAR1, Fluo-8 calcium fluorescence, antagonist | inhibition, % at 3 µM | 1.5% of 360,000 active;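 active = inhibition above a per-plate cutoff, the mean inhibition of test compounds on that plate plus 3 SD, cut at about 49% in these data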;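 also: 0% = DMSO plus EC80 beta-PEA response and 100% = DMSO alone without agonist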
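Test system: RD-HGA16 CHO cells with stable hTAAR1 and Gα16 / Probe or stimulus: EC80 β-phenethylamine stimulus / Times: seeding 17-24 h prior, 75-min 37 °C, 30-min RT dye loading / Detection: Fluo-8 calcium-sensitive fluorescence / Read-out basis: % inhibition scaled between DMSO and EC80 PEA controls / Repeats: singlicate, one well per test compound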
Rh123 counter – membrane potential counter-screen of mitochondrial pore inhibitors. shares compounds with MPTP inh. AID 624504. 78% of 5,000 active. isolated mitochondria, Rhodamine 123 fluorescence. inhibition, % at 10 µM; in the data active = inhibition above about 22%;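 also: 0% = DMSO vehicle and 100% = positive control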
MPTP abs DR – MPTP inhibition, dose response swelling confirmation; shares compounds with MPTP inh; isolated mitochondria swelling, absorbance; IC50, µM; 58% of 780 active; AID 651561; in the data active = IC50 below about 20 µM
MPTP cs DR – counter-screen for mitochondrial permeability transition pore inhibitors, dose response; 49% of 780 active; shares compounds with MPTP inh; IC50, µM; AID 651564; isolated mitochondria counterscreen, fluorescence read-out; in the data active = IC50 below about 80 µM
* hit, by the source's call; i = inactive; . = not tested or not shown.

SMILES	MPTP inh	GPR7 antag	DAGLB inh	TAAR1 agonist	TAAR1 antag	Rh123 counter	others
Fc1ccc(CNC(=S)Nc2ccc(Cl)cc2)cc1	65*	1	-3	10	19	95*
O=C(Nc1cccc([N+](=O)[O-])c1)c1ccc(CSc2ccccc2)cc1	78*	-2	-7	15	52*	86*
COc1ccc2c(c1)[C@@H](NC(=O)C(F)(F)F)[C@@H]1CCCC[C@]21c1ccccc1	.	.	.	0	24	.
O=C(Nc1nnc([C@@H]2C[C@H](O)[C@@H](CO)O2)s1)NC1CCCCC1	2	.	.	3	-11	.
CN(C)CCCOc1nn(Cc2ccccc2)c2ccccc12	75*	-6	3	3	-12	-4
Cc1onc(-c2ccccc2)c1C(=O)OCC(=O)Nc1ccc(OC(F)(F)F)cc1	86*	.	-5	3	30	91*
S=C(Nc1ccc(Cl)cc1Cl)NC1CCCCC1	86*	-19	-4	6	18	109*
O=C(NCc1cccnc1)c1ccc(COc2ccc(Cl)cc2)cc1	66*	-3	-1	16	-1	63*
CC12CCC(O)CC1=CCC1C2CCC2(C)c3[nH]ncc3CC12 (stereo unspecified)	3	.	0	8	-37	.
CCN(c1ccccc1)S(=O)(=O)c1ccc(C(=O)NC2CCN(Cc3ccccc3)CC2)cc1	66*	.	-4	.	.	64*
c1ccc(-c2cc3nc(NCC4CC4)nc(NCC4CCCCC4)c3s2)cc1	75*	.	.	-1	-16	97*
CC(=O)Nc1ccc(-n2cnnn2)cc1	0	-3	1	5	8	.
O=C1NC[C@H](CCCCN2C[C@H](Cc3ccccc3)N(CCc3ccc(O)cc3)C(=O)C2=O)N(CCC2CCCCC2)C1=O	-2	.	.	4	-13	.
CCC(C)c1ccccc1N=Cc1ccc2c(c1)OCO2 (stereo unspecified)	71*	12	-1	1	-12	2	MPTP abs DR=>100;MPTP cs DR=>80
Cn1c(=O)c2c(c3ccccc31)OC(C)(C)C=C2	.	.	.	-1	-18	.
C=CC[C@H](CC(=O)NCCO)C(=O)N[C@H](COC(=O)[C@@H](CC=C)CC(=O)OC(C)(C)C)Cc1c[nH]c2ccccc12	1	.	-3	10	34	.
COc1ccc(N2CC(C(=O)NCc3ccccc3)CC2=O)cc1 (stereo unspecified)	-1	3	1	7	0	.
COc1cccc(OCC(O)CN2CCC(Cc3ccccc3)CC2)c1 (stereo unspecified)	56*	-12	0	17	0	-6	MPTP abs DR=19*;MPTP cs DR=62*
COc1cc(CNC2CCCC2)cc(Cl)c1OCc1ccccc1Cl	82*	9	0	.	.	-11
CN(C)C(CNc1ccc(C(F)(F)F)cn1)c1ccccc1 (stereo unspecified)	68*	0	0	2	-2	-4	MPTP abs DR=i;MPTP cs DR=>80
COc1ccc(NC(=O)CN(C)C(=O)c2cc(-c3ccco3)nc3ccccc23)cc1	-1	.	2	13	36	.
Cc1cccc(C)c1NC(=O)C1(NC(=O)C2CCC(=O)N2)CCCCC1 (stereo unspecified)	1	4	1	2	-5	.
CC(C)(C)c1ccc(OCc2ccc(C(=O)NCc3cccnc3)o2)cc1	85*	-7	-3	16	53*	68*
CCc1nnc(NS(=O)(=O)c2ccc(NC(=S)NC(=O)/C=C/c3ccc([N+](=O)[O-])cc3)cc2)s1	-3	-13	8	3	-18	.
COc1ccc(-c2cc3ccccc3n2CC(O)CNCCO)cc1 (stereo unspecified)	54*	8	0	6	11	-18	MPTP abs DR=10*;MPTP cs DR=>80
SMILES	MPTP inh	GPR7 antag	DAGLB inh	TAAR1 agonist	TAAR1 antag	Rh123 counter	others
Cc1cc(NC(=O)Nc2cccc(Cl)c2)n(-c2ccccc2)n1	58*	-16	-2	7	-2	86*
Brc1cccc(OCCOCCn2ccnc2)c1	9	21	-1	6	-4	.
Cc1ccc2[nH]c(O)c(N=Nc3ccccc3C)c2c1	66*	-4	-2	4	-30	-3	MPTP abs DR=i;MPTP cs DR=>80
COc1ccc(-c2nc3c4c(ncn3n2)-c2ccccc2CC42CCCC2)cc1	78*	0	-3	0	-1	1	MPTP abs DR=>100;MPTP cs DR=>80
Cc1cccc(-c2ccc(O)cc2CN2CCN(c3ncc(Cc4ccccc4)cn3)CC2)c1	3	.	.	-1	-32	.
CCCC(=O)Nc1ccc(Sc2ccc([N+](=O)[O-])cc2)cc1	8	18	-4	2	35	.
COc1ccc(N2C(=O)c3n[nH]c(C(C)C)c3C2c2ccccc2)cc1 (stereo unspecified)	.	.	.	-1	-34	.
Cc1ccc(-c2cc(C(=O)Nc3ccc(S(=O)(=O)N4CC(C)OC(C)C4)cc3)[nH]n2)c(O)c1 (stereo unspecified)	51*	-17	-1	0	-1	69*
O=C(C1CC1)N1CCC(c2nc(-c3ccc(S(=O)(=O)NCC4CCCO4)cc3)no2)CC1 (stereo unspecified)	66*	21	4	8	-1	16	MPTP abs DR=i;MPTP cs DR=46*
CN(C(=O)COC(=O)/C=C/c1ccccc1)C1CCS(=O)(=O)C1 (stereo unspecified)	0	.	-3	0	-22	.
CC1(C)CC(NC(=O)c2ccc(Cl)c(S(=O)(=O)N(Cc3ccccc3)c3ccccc3)c2)CC(C)(C)N1	97*	.	4	1	-3	-20
COc1ccc(S(=O)(=O)N2CCN(c3c(C)cccc3C)CC2)cc1OC	33	-12	-9	-1	24	.
Nc1nc2sc3c(c2c(=O)s1)CCCC3	1	-17	-1	8	-7	.
COc1ccc(N(C)S(=O)(=O)c2cccc(C(=O)Nc3cc(OC)ccc3OC)c2)cc1	0	1	0	4	10	.
COCCN1C(=O)[C@H]2C[C@@]13O[C@H](C1CCCCC1)N=C3CC1c3ccccc3C[C@@]12C (stereo partly specified)	.	.	.	6	-9	.
C[C@@H]1Cn2cnc(C(=O)NCC(=O)OC(C)(C)C)c2C(=O)N1	0	.	-3	2	3	.
Cc1sc2ncnc(N3CCC(C(=O)NCC(=O)Nc4ccc(F)c(F)c4)CC3)c2c1C	3	-3	-3	8	41	.
COc1ccc2sc(N(CCCN(C)C)C(=O)c3ccc(S(=O)(=O)N(C)Cc4ccccc4)cc3)nc2c1	78*	.	2	43*	35	-11	MPTP abs DR=8.1*
O=C(Nc1ccc(F)cc1F)Nc1csc2ccccc12	83*	-14	.	12	-10	85*
Cc1cc(C(=O)OC(C(=O)Nc2cccc(C(F)(F)F)c2)c2ccccc2)c(C)o1 (stereo unspecified)	68*	-11	-9	1	6	73*
CCCC1=NN2C(=N)/C(=C\c3cc(C)n(-c4cccc(C)c4)c3C)C(=O)N=C2S1	52*	-10	-3	-1	13	5	MPTP abs DR=i;MPTP cs DR=>80
O=C(Nc1nnc(S(=O)(=O)N2CCCCCC2)s1)c1ccc(Br)cc1	60*	-7	2	4	-10	29*

Assay outcomes (PubChem)
